Consider 1 compound from ChEMBL document CHEMBL1671655, “Anidulafungin is fungicidal and exerts a variety of postantifungal effects against Candida albicans, C. glabrata, C. parapsilosis, and C. krusei isolates” (2009).

≈ marks a conversion by molar mass, not a printed value. Calls of active or inactive are those of the source. The calls are words filed in the database; no cut-off is given here. Starred links: 1 amine or outer side, 2 acyl side, 3 side chain; linkers in the order of their positions; H or OH if unused. Positions of bridges follow the written chain, without caps; N, C: chain ends. Non-standard residues stand in square brackets, D forms with d. Residues, ends and D or L forms follow the SMILES beside them. *: point of attachment. pTerphenylCO(4''-OnC5H11) = CCCCCOc1ccc(-c2ccc(-c3ccc(C(=O)*)cc3)cc2)cc1; Orn(4R-OH,5R-OH) = O=C([C@H](C[C@@H](O)[C@@H](O)N[*:3])N[*:1])[*:2]; hTyr(3S-OH,4S-OH) = N[C@H](C(=O)O)[C@H](O)[C@@H](O)c1ccc(O)cc1; Pro(3S-OH,4S-Me) = C[C@H]1CN[C@H](C(=O)O)[C@H]1O; Hyp = O=C(O)[C@@H]1C[C@@H](O)CN1

The subject of assay [1] is Pichia kudriavzevii. Nature of the assay: Antifungal activity against Candida krusei isolate ATCC 6258 assessed as time period for bacterial growth inhibition at 4 times MIC after 1 hr drug exposure. The class given is functional. A digest of the protocol:
(§1)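 Inoculum of about 1 x 10^5 to 5 x 10^5 CFU/ml in MOPS-buffered RPMI (pH 7.0), shaken at 35°C and exposed to drug for 1 h. Cells then washed and centrifuged three times and resuspended in drug-free warm RPMI. Samples plated on SDA at 0, 2, 4, 8, 12, 24 and 48 h, with CFU counted after 48 h at 35°C. Run twice per isolate; values are means.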

Assay [2] has as its system Nakaseomyces glabratus. The assay is described as follows: Antifungal activity against Candida glabrata isolate 1 coincubated with mouse J774 macrophages assessed as macrophage induced bacterial cell killing at 4 times MIC (reference value: 12 +/- 10 %). Type of assay: functional.
Assay [3] concerns Candida albicans. Nature of the assay: Increase in susceptibility to SDS in Candida albicans isolate 1 assessed as cell wall damage at 4 times MIC after 1 hr relative to control. The class given is functional, organism-based. Put shortly:
(§2)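 Cells recovered 8 h after a 1-h drug exposure were grown in YPD with 1% glucose to exponential phase and adjusted to OD599 0.1. Undiluted culture and 10-fold serial dilutions were spotted onto YPD plates containing SDS (0.01 to 0.04%), then incubated 72 h at 30°C. Growth compared with unexposed control cells; triplicate.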

Assay [4] relates to Candida parapsilosis. The assay is described as follows: Increase in susceptibility to SDS in Candida parapsilosis isolate 1 assessed as cell wall damage at MIC after 1 hr relative to control. The class given is functional, organism-based. Put shortly:
as §2

Assay [5] concerns Nakaseomyces glabratus. Nature of the assay: Fungicidal activity against Candida glabrata isolate 1 assessed as log reduction in bacterial count at MIC after 48 hrs by time-kill analysis. The class given is functional. The note with it: isolate 1, 48 h. Put shortly:
(§3)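 Isolates subcultured twice on SDA, suspended to 0.5 McFarland, giving ~1 x 10^5 to 5 x 10^5 CFU/ml in MOPS-buffered RPMI 1640 (pH 7.0) with or without drug at multiples of MIC (MIC by CLSI M27-A3). Tubes shaken at 35°C with continuous drug. Sampled at 0–48 h, diluted 10-fold and plated on SDA; CFU counted after 48 h at 35°C. Run twice per isolate; means.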

For assay [6], the system named is Nakaseomyces glabratus. Nature of the assay: Increase in susceptibility to calcofluor white in Candida glabrata isolate 1 assessed as cell wall damage at 16 times MIC after 1 hr relative to control. The class given is functional, organism-based. Put shortly: (§4)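 Cells recovered 8 h after a 1-h drug exposure were grown to exponential phase in YPD with 1% glucose and adjusted to OD599 0.1. Undiluted and 10-fold serially diluted cultures were spotted onto YPD plates containing calcofluor white, then incubated at 30°C for 72 h. Growth compared with no-drug control cells; triplicate.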

Assay [7] deals with Nakaseomyces glabratus. Nature of the assay: Increase in susceptibility to calcofluor white in Candida glabrata isolate 3 assessed as cell wall damage at MIC after 1 hr relative to control. The class given is functional, organism-based. Put shortly:
as §4

The subject of assay [8] is Nakaseomyces glabratus. The assay is described as follows: Fungicidal activity against Candida glabrata isolate 1 assessed as log reduction in bacterial count at MIC after drug exposure for 1 hr followed by washout measured after 48 hrs in the absence of drug by PAFE study. The class given is functional. A digest of the protocol: (§5)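 Starting inoculum ~1 x 10^5 to 5 x 10^5 CFU/ml in MOPS-buffered RPMI 1640 (pH 7.0) with drug at multiples of the CLSI M27-A3 MIC. After 1 h at 35°C, cells washed and centrifuged three times at 1,400 x g for 10 min, then resuspended in warm drug-free RPMI. Shaken at 35°C and plated on SDA at 0–48 h; CFU counted after 48 h. Run twice per isolate; means.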

Assay [9] has as its system Candida albicans. The assay is described as follows: Fungicidal activity against Candida albicans isolate 2 assessed as log reduction in bacterial count at 16 times MIC after drug exposure for 1 hr followed by washout measured after 48 hrs in the absence of drug by PAFE study. The class given is functional. Put shortly: as §5
The subject of assay [10] is Candida parapsilosis. The assay is described as follows: Increase in susceptibility to SDS in Candida parapsilosis isolate 1 assessed as cell wall damage at 4 times MIC after 1 hr relative to control. Type of assay: functional, organism-based. A digest of the protocol:
as §2

Assay [11] relates to Candida albicans. The assay is described as follows: Increase in susceptibility to SDS in Candida albicans isolate 1 assessed as cell wall damage at 16 times MIC after 1 hr relative to control. The class given is functional, organism-based. A digest of the protocol:
as §2

Assay [12] relates to Nakaseomyces glabratus. The assay is described as follows: Fungicidal activity against Candida glabrata isolate 3 assessed as log reduction in bacterial count at MIC after 48 hrs by time-kill analysis. The class given is functional. The note with it: isolate 3, 48 h. Put shortly:
as §3

Assay [13] concerns Candida albicans. Nature of the assay: Fungicidal activity against Candida albicans isolate S assessed as log reduction in bacterial count at 4 times MIC after drug exposure for 1 hr followed by washout measured after 48 hrs in the absence of drug by PAFE study. Type of assay: functional. A digest of the protocol:
as §5

For assay [14], the system named is Candida parapsilosis. The assay is described as follows: Antifungal activity against Candida parapsilosis isolate 1 assessed as time period for bacterial growth inhibition at 16 times MIC after 1 hr drug exposure. Type of assay: functional. Put shortly:
as §1

Assay [15] has as its system Pichia kudriavzevii. The assay is described as follows: Antifungal activity against Candida krusei isolate 1 assessed as cell wall damage at 4 times MIC by Transmission electron microscopy. Type of assay: functional, organism-based. Put shortly: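 Cells recovered 8 h after a 1-h drug exposure were grown on SDA for 24 h at 35°C. Colonies fixed at 4°C in 0.1 M cacodylate (pH 7.2) with 2% glutaraldehyde and 2% paraformaldehyde, ethanol-dehydrated and embedded in Lowicryl K4M. Thin sections examined by transmission EM.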

Assay [16] relates to Candida albicans. The assay is described as follows: Increase in susceptibility to calcofluor white in Candida albicans isolate 1 assessed as cell wall damage at 16 times MIC after 1 hr relative to control. The class given is functional, organism-based. Put shortly:
as §4

Assay [17] deals with Nakaseomyces glabratus. Nature of the assay: Fungicidal activity against Candida glabrata isolate 1 assessed as log reduction in bacterial count at 4 times MIC after drug exposure for 1 hr followed by washout measured after 48 hrs in the absence of drug by PAFE study. Type of assay: functional. A digest of the protocol: as §5
In assay [18] the test system is Nakaseomyces glabratus. Nature of the assay: Increase in susceptibility to SDS in Candida glabrata isolate 3 assessed as cell wall damage at 16 times MIC after 1 hr relative to control. The class given is functional, organism-based. Put shortly:
as §2

Assay [19] has as its system Nakaseomyces glabratus. Nature of the assay: Increase in susceptibility to SDS in Candida glabrata isolate 3 assessed as cell wall damage at MIC after 1 hr relative to control. Type of assay: functional, organism-based. Put shortly:
as §2

In assay [20] the test system is Candida parapsilosis. Nature of the assay: Antifungal activity against Candida parapsilosis isolate A assessed as time period for bacterial growth inhibition at 16 times MIC after 1 hr drug exposure. Type of assay: functional. A digest of the protocol: as §1
Assay [21] has as its system Candida parapsilosis. The assay is described as follows: Fungicidal activity against Candida parapsilosis isolate A assessed as log reduction in bacterial count at 16 times MIC after 48 hrs by time-kill analysis. Type of assay: functional. The note with it: Lodderomyces parapsilosis. A digest of the protocol: (§6)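 Isolates subcultured twice on SDA, then suspended to 0.5 McFarland and diluted into RPMI 1640 (MOPS, pH 7.0) with or without anidulafungin, giving about 1 x 10^5 to 5 x 10^5 CFU/ml. Tubes were shaken at 35°C. Samples were taken at 0, 2, 4, 8, 12, 24 and 48 h, serially diluted 10-fold, plated on SDA, and CFU counted after 48 h at 35°C. Each isolate was run twice; mean values.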

Assay [22] concerns Candida parapsilosis. Nature of the assay: Fungicidal activity against Candida parapsilosis isolate S assessed as log reduction in bacterial count at 4 times MIC after 48 hrs by time-kill analysis. Type of assay: functional. Conditions: Lodderomyces parapsilosis. Put shortly: as §6
In assay [23] the test system is Pichia kudriavzevii. Nature of the assay: Increase in susceptibility to calcofluor white in Candida krusei isolate ATCC 6258 assessed as cell wall damage at MIC after 1 hr relative to control. The class given is functional, organism-based. Put shortly: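 Candida given a 1-h anidulafungin pulse in MOPS-buffered RPMI 1640 (pH 7.0) at 35°C, washed three times by centrifugation, and regrown drug-free. Cells collected 8 h later, grown in YPD with 1% glucose to exponential phase, and set to OD599 0.1. Undiluted culture and 10-fold dilutions (4 µl) spotted on YPD plates with calcofluor white, then 30°C for 72 h. Triplicate; compared with no-drug cells.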

For assay [24], the system named is Nakaseomyces glabratus. Nature of the assay: Antifungal activity against Candida glabrata by NCCLS M27A broth microdilution method. Type of assay: functional. (In general: Broth dilution looks for growth in wells or tubes with falling amounts of substance.)

A word on the MIC90: it is the lowest concentration that inhibits either 90% of growth or 90% of the strains tested, depending on the study. `CCCCCOc1ccc(-c2ccc(-c3ccc(C(=O)N[C@H]4C[C@@H](O)[C@@H](O)NC(=O)[C@@H]5[C@@H](O)[C@@H](C)CN5C(=O)[C@H]([C@@H](C)O)NC(=O)[C@H]([C@H](O)[C@@H](O)c5ccc(O)cc5)NC(=O)[C@@H]5C[C@@H](O)CN5C(=O)[C@H]([C@@H](C)O)NC4=O)cc3)cc2)cc1` [ANIDULAFUNGIN] ({pTerphenylCO(4''-OnC5H11)}-[Orn(4R-OH,5R-OH)]T[Hyp][hTyr(3S-OH,4S-OH)]T[Pro(3S-OH,4S-Me)]; lactam 1-C): the Time in assay [1], in assay [14] and in assay [20] was 8 h throughout. In addition, the “inhibition (INH)” value in assay [2] amounted to 33%. For the same compound, the outcome in assay [3], in assay [4], in assay [6], in [7], in assay [10] and in assay [11] was Active. For the same compound, the outcome in assay [15], in assay [16], in [18], in assay [19] and in assay [23] was Active. Moreover, the log reduction turned out to be 1.8 log CFU/ml in [5]; 0.89 in assay [8]; 1.55 in assay [9]; 1 log CFU/ml in assay [12]; 2.09 log CFU/ml in assay [13]; 2.81 in [17]. Further, the log reduction was 3.42 log CFU/ml in assay [21] and 2.77 log CFU/ml in assay [22]. In [24], the MIC90 turned out to be 0.06 µg/mL (≈ 0.0526 µM).
